According to article PMC11549336 (Communications Biology, 2024):

Target: recombinant Plk1 PBD (Plk1 367-603aa) (Homo sapiens, UniProt P53350)
Assay: Peptide binding assay by isothermal titration calorimetry
Details: ITC; listed as pT600/pT608 peptide
Outline: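 Protein and peptides were dialysed against 50 mM NaP, 150 mM NaCl, 0.5 mM TCEP, pH 7.5, with concentrations set by A280. ITC at 25 °C, 750 rpm stirring. […] Buffer-only controls subtracted; data fitted to a single-site model.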

Chain of recombinant Plk1 PBD (Plk1 367-603aa) (P53350 367-603): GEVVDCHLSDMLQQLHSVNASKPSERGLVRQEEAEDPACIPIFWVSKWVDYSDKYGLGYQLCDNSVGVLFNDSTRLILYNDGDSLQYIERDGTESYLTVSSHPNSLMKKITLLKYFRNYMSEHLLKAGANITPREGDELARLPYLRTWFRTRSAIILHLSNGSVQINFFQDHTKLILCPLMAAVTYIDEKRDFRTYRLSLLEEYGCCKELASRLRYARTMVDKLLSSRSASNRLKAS

binding of peptide to recombinant Plk1 PBD, in words: could not detect any interaction
Substance: FRNVpTICPNPEDpTCDFARA [BubR1^596-614 (FRNVpTICPNPEDpTCDFARA)]
